From ChEMBL document CHEMBL4376838, “Discovery of Novel Celastrol Derivatives as Hsp90-Cdc37 Interaction Disruptors with Antitumor Activity” (J Med Chem, 2019)
Activity calls are given as the source filed them. No cut-off for these calls is given here.

Experiments:
A549 [1] = assay: Antiproliferative activity against human A549 cells assessed as inhibition of cell growth at 1.5 uM incubated for 48 hrs by MTT assay relative to control; type: functional; conditions: A549, 48 h; for inhibition of growth at 1.5 µM: read-out: GI
A549 [2] = assay: Antiproliferative activity against human A549 cells assessed as inhibition of cell growth incubated for 48 hrs by MTT assay; type: functional, cell-based; conditions: A549, 48 h
Outline: (§1)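 MTT read-out. Cells seeded at 5.0 × 10⁴ cells/ml and cultured 24 h, then exposed to the drug over a range of concentrations for 48 h, with matching DMSO as control. MTT (5 mg/ml) added for 4 h, supernatant removed, formazan dissolved in DMSO, OD read at 570 nm. Run in triplicate, mean ± SD (n = 3).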

MCF7 = assay: Antiproliferative activity against human MCF7 cells assessed as inhibition of cell growth incubated for 48 hrs by MTT assay; type: functional, cell-based; conditions: MCF7, 48 h; outline: as §1
HOS = assay: Antiproliferative activity against human HOS cells assessed as inhibition of cell growth incubated for 48 hrs by MTT assay; type: functional, cell-based; outline: as §1
HepG2 = assay: Antiproliferative activity against human HepG2 cells assessed as inhibition of cell growth incubated for 48 hrs by MTT assay; type: functional, cell-based; conditions: HepG2, 48 h; outline: as §1
[3] = target: Heat shock protein HSP 90-alpha (Homo sapiens) (UniProt P07900); assay: Inhibition of ATP binding to human HSP90 alpha at 5 to 10 uM preincubated for 30 mins followed by gamma phosphate-linked ATP sepharose addition and measured after 30 mins by ATP-binding sepharose assay based western blot analysis
Outline: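 Purified human Hsp90α incubated on ice 30 min with compound or DMSO in 10 mM Tris-HCl pH 7.5, 50 mM KCl, 5 mM MgCl2, 2 mM DTT, 20 mM Na2MoO4, 0.01% NP-40. γ-phosphate-linked ATP-Sepharose then added, 30 min at 37 °C with frequent mixing. Resin washed and pelleted, bound Hsp90α detected by SDS-PAGE/Western blot.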

[4] = target: T1, Hsp90 co-chaperone Cdc37 (Homo sapiens) (UniProt Q16543); assay: Binding affinity to Cdc37 in human A549 cells assessed as inhibition of HSP90-Cdc37 interaction by measuring decrease in Akt phosphorylation level at 5 uM incubated for 12 hrs by Western blot analysis; type: cell-based
T1 sequence (whole entry): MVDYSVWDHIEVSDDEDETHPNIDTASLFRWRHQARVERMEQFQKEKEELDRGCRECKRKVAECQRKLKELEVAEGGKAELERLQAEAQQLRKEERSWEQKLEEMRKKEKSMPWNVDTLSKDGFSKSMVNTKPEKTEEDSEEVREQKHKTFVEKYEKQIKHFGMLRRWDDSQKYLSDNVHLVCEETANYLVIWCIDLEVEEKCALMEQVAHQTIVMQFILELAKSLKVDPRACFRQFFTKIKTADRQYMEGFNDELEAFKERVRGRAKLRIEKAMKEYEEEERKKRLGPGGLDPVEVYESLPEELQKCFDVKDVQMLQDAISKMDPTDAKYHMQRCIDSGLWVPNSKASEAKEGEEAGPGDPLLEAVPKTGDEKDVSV
Outline: (§2)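 A549 cells seeded 5×10^5 per 6 cm dish, grown 12 h, then exposed to compound or DMSO for 12 h. Lysates adjusted to 3 mg/ml protein (BCA), run on 10% SDS-PAGE, immunoblotted for p-Akt and Cdk4. Band levels quantified against Hsp90 loading control. Three separate experiments, mean ± SD.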

[5] = target: T1, Hsp90 co-chaperone Cdc37 (Homo sapiens); assay: Binding affinity to Cdc37 in human A549 cells assessed as inhibition of HSP90-Cdc37 interaction by measuring decrease in CDK4 protein level at 5 uM incubated for 12 hrs by Western blot analysis; type: cell-based; outline: as §2
A549 [6] = assay: Induction of apoptosis in human A549 cells assessed as viable cells at 1.2 uM incubated for 48 hrs by Annexin V-FITC and PI staining based flow cytometric analysis (reference value: 95.5%); type: functional; conditions: A549, 48 h, read-out: Activity
Outline: (§3)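 A549 cells (4×10^5 per 6 cm dish) cultured 24 h, then treated 48 h with compound or DMSO. Cells gently harvested, washed twice in cold PBS, resuspended in binding buffer with Annexin V and PI, stained 15 min at room temperature in the dark, analysed by flow cytometry. Mean ± SD, n = 3.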

A549 [7] = assay: Induction of apoptosis in human A549 cells assessed as early apoptotic cells at 1.2 uM incubated for 48 hrs by Annexin V-FITC and PI staining based flow cytometric analysis (reference value: 0.5%); type: functional; outline: as §3
A549 [8] = assay: Induction of apoptosis in human A549 cells assessed as late apoptotic cells at 1.2 uM incubated for 48 hrs by Annexin V-FITC and PI staining based flow cytometric analysis (reference value: 3.0%); type: functional; outline: as §3
A549 [9] = assay: Induction of apoptosis in human A549 cells assessed as necrotic cells at 1.2 uM incubated for 48 hrs by Annexin V-FITC and PI staining based flow cytometric analysis (reference value: 1.0%); type: functional; outline: as §3
A549 [10] = assay: Antiproliferative activity against human A549 cells assessed as inhibition of cell growth at 0.5 uM incubated for 48 hrs by MTT assay relative to control; type: functional; conditions: A549, 48 h, read-out: GI

CC1=C(O)C(=O)C=C2C1=CC=C1[C@@]2(C)CC[C@@]2(C)[C@@H]3C[C@](C)(C(=O)OCCOC(=O)/C=C(\C#N)c4ccccc4)CC[C@]3(C)CC[C@]12C
inhibition of growth at 1.5 µM (A549 [1]): 59.6%
IC50 (A549 [2]): 1020 nM
IC50 (MCF7): 700 nM
IC50 (HOS): 540 nM
IC50 (HepG2): 650 nM

COc1ccc(/C(C#N)=C/C(=O)OCCOC(=O)[C@]2(C)CC[C@]3(C)CC[C@]4(C)C5=CC=C6C(=CC(=O)C(O)=C6C)[C@]5(C)CC[C@@]4(C)[C@@H]3C2)cc1
inhibition of growth at 1.5 µM (A549 [1]): 48.1%
IC50 (A549 [2]): 1790 nM
IC50 (MCF7): 970 nM
IC50 (HOS): 1140 nM
IC50 (HepG2): 970 nM

CC1=C(O)C(=O)C=C2C1=CC=C1[C@@]2(C)CC[C@@]2(C)[C@@H]3C[C@](C)(C(=O)OCCOC(=O)/C=C(\C#N)c4ccc(F)cc4)CC[C@]3(C)CC[C@]12C
inhibition of growth at 1.5 µM (A549 [1]): 65.9%
IC50 (A549 [2]): 1020 nM
IC50 (MCF7): 2350 nM
IC50 (HOS): 2180 nM
IC50 (HepG2): 3890 nM

COc1ccc(/C(C#N)=C/C(=O)OCCCOC(=O)[C@]2(C)CC[C@]3(C)CC[C@]4(C)C5=CC=C6C(=CC(=O)C(O)=C6C)[C@]5(C)CC[C@@]4(C)[C@@H]3C2)cc1
inhibition of growth at 1.5 µM (A549 [1]): 53.4%
IC50 (A549 [2]): 1090 nM
IC50 (MCF7): 1100 nM
IC50 (HOS): 1750 nM
IC50 (HepG2): 1270 nM

CC1=C(O)C(=O)C=C2C1=CC=C1[C@@]2(C)CC[C@@]2(C)[C@@H]3C[C@](C)(C(=O)O)CC[C@]3(C)CC[C@]12C [CELASTROL]
inhibition at 1.5 µM (A549 [1]): 48%
IC50 (A549 [2]): 1480 nM
IC50 (MCF7): 2040 nM
IC50 (HOS): 1460 nM
IC50 (HepG2): 3180 nM
inhibition [3]: inactive
inhibition [4]: Active
inhibition [5]: Active
viability at 1.2 µM (A549 [6]): 73%
Activity (A549 [7]): 7.5%
Activity (A549 [8]): 15.6%
Activity (A549 [9]): 3.9%

CC1=C(O)C(=O)C=C2C1=CC=C1[C@@]2(C)CC[C@@]2(C)[C@@H]3C[C@](C)(C(=O)OCCCOC(=O)/C=C(\C#N)c4ccccc4)CC[C@]3(C)CC[C@]12C
inhibition of growth at 1.5 µM (A549 [1]): 53.7%
IC50 (A549 [2]): 1410 nM
IC50 (MCF7): 980 nM
IC50 (HOS): 450 nM
IC50 (HepG2): 760 nM

COC(=O)CSC1C=C2C(C)(CC[C@@]3(C)[C@@H]4C[C@](C)(C(=O)OCCCOC(=O)/C=C(\C#N)c5ccc(F)cc5)CC[C@]4(C)CC[C@]23C)c2cc(OC(C)=O)c(OC(C)=O)c(C)c21 (single isomer, unassigned)
inhibition of growth at 0.5 µM (A549 [10]): 20.5%
